Reference: ChEMBL document CHEMBL4130463, “Potential Anti-inflammatory Effects of the Fruits of Paulownia tomentosa” (J Nat Prod, 2017)
pIC50, pKi: −log10 of the molar value. Active and inactive are the calls of the source. The calls are words filed in the database; no cut-off is given here.

Legend:
[1] = test system: A549; assay: Antiinflammatory activity in human A549 cells assessed as reduction in TNFalpha-induced IL8 production at 2.5 uM after 24 hrs by ELISA; format: functional, cell-based
Procedure, shortened: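 A549 cells (ATCC) grown in RPMI 1640 with 10% FBS and penicillin/streptomycin at 37 °C, 5% CO2. Seeded and grown 16 h, then held 16 h in FBS-free medium. Treated with compound with or without TNF-α for 24 h. IL-8 measured by ELISA at 450 nm and expressed as % of the TNF-α-alone control. Means ± SD of three independent experiments.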

[2] = test system: A549; assay: Cytotoxicity against human A549 cells assessed as effect on cell viability at 2.5 uM after 24 hrs by CCK8 assay; format: cell-based; conditions: a549, 24 h
Procedure, shortened: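 A549 cells in RPMI 1640 with 10% FBS were seeded at about 1 × 10^4 cells/well and grown 16 h, then switched to FBS-free medium for 16 h. Compound added with or without TNF-α for 24 h. Viability measured in triplicate by CCK-8 absorbance and expressed as % of the negative control.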

[3] = biological target: T1, Neutrophil elastase (Homo sapiens, UniProt P08246); assay: Inhibition of human neutrophil elastase using MeOSuc-AAPV-pNA as substrate measured after 30 mins by spectrometric method
T1 sequence (P08246 whole entry): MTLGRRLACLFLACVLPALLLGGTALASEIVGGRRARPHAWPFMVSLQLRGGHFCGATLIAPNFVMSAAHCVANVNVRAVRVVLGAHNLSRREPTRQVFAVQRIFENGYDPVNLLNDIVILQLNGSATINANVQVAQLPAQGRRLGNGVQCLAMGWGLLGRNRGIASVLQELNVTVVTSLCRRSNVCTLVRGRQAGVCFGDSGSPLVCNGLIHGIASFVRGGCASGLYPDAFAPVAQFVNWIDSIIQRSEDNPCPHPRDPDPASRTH

[4] = biological target: T1, Neutrophil elastase; assay: Noncompetitive inhibition of human neutrophil elastase using varying levels of MeOSuc-AAPV-pNA as substrate measured after 30 mins by double-reciprocal Lineweaver-Burk plot analysis

Compound: CC(C)(O)CCCC1(C)CCc2c(cc3c(c2O)C(=O)[C@H](O)[C@@H](c2ccc(O)c(O)c2)O3)O1 (some centres not stated)
- Activity [1]: Active
- Activity [2]: Non-Toxic

Compound: O=c1cc(-c2ccc(O)cc2)oc2cc(O)cc(O)c12 [APIGENIN]
- pIC50 [3]: 4.34
- pKi [4]: 4.30

Compound: COc1ccc([C@@H]2CC(=O)c3c(cc(O)c(C/C=C(\C)CCCC(C)(C)O)c3O)O2)cc1O
- Activity [1]: Active
- Activity [2]: Non-Toxic

Compound: O=c1cc(-c2ccc(O)c(O)c2)oc2cc(O)cc(O)c12 [LUTEOLIN]
- pIC50 [3]: 4.90
- pKi [4]: 5.00

Compound: CC(C)(O)CCCC1(C)CCc2c(cc3c(c2O)C(=O)C[C@@H](c2ccc(O)cc2)O3)O1 (some centres not stated)
- Activity [1]: Active
- Activity [2]: Non-Toxic
- pIC50 [3]: < 4.00

Compound: COc1cc([C@@H]2CC(=O)c3c(cc4c(c3O)CCC(C)(CCCC(C)(C)O)O4)O2)cc(O)c1O (some centres not stated)
- Activity [1]: Active
- Activity [2]: Non-Toxic

Compound: CC(C)=CCC/C(C)=C/Cc1c(O)cc2c(c1O)C(=O)C[C@@H](c1ccc(O)c(O)c1)O2 [NYMPHAEOL A]
- pIC50 [3]: 4.64
- pKi [4]: 4.80

Compound: COc1cc([C@@H]2CC(=O)c3c(cc4c(c3O)CCC(C)(CCCC(C)(C)O)O4)O2)cc(OC)c1O (some centres not stated)
- pIC50 [3]: < 4.00

Compound: C=C(C)C(O)CC/C(C)=C/Cc1c(O)cc2c(c1O)C(=O)C[C@@H](c1cc(O)c(OC)c(O)c1)O2 (some centres not stated)
- Activity [1]: Active
- Activity [2]: Non-Toxic

Compound: COc1cc([C@@H]2CC(=O)c3c(cc(O)c(C/C=C(\C)CCCC(C)(C)O)c3O)O2)cc(OC)c1O
- Activity [1]: Active
- Activity [2]: Non-Toxic

Compound: COc1ccc([C@@H]2CC(=O)c3c(cc4c(c3O)CCC(C)(CCCC(C)(C)O)O4)O2)cc1O (some centres not stated)
- pIC50 [3]: < 4.00

Compound: COc1cc([C@@H]2CC(=O)c3c(cc(O)c(C/C=C(\C)CCC=C(C)C)c3O)O2)cc(OC)c1O
- pIC50 [3]: 4.15
